Laboratory results as given in ChEMBL document CHEMBL1154693, “Discovery of trans-4-[1-[[2,5-Dichloro-4-(1-methyl-3-indolylcarboxamido)phenyl]acetyl]-(4S)-methoxy-(2S)-pyrrolidinylmethoxy]cyclohexanecarboxylic acid: an orally active, selective very late antigen-4 antagonist” (J Med Chem, 2009).

Assays:
Integrin alpha-4/beta-1 [1] = target: T1, Integrin alpha-4/beta-1 (Homo sapiens, UniProt P05556+P13612); assay: Inhibition of europium labeled human VCAM1/Fc chimera binding to human VLA-4 alpha-4-beta-1 expressed in Chinese hamster 4B4 cells at 1.8 uM in presence of 3% HSA by fluorimetric assay; type: cell-based
T1 sequence (P05556 whole entry): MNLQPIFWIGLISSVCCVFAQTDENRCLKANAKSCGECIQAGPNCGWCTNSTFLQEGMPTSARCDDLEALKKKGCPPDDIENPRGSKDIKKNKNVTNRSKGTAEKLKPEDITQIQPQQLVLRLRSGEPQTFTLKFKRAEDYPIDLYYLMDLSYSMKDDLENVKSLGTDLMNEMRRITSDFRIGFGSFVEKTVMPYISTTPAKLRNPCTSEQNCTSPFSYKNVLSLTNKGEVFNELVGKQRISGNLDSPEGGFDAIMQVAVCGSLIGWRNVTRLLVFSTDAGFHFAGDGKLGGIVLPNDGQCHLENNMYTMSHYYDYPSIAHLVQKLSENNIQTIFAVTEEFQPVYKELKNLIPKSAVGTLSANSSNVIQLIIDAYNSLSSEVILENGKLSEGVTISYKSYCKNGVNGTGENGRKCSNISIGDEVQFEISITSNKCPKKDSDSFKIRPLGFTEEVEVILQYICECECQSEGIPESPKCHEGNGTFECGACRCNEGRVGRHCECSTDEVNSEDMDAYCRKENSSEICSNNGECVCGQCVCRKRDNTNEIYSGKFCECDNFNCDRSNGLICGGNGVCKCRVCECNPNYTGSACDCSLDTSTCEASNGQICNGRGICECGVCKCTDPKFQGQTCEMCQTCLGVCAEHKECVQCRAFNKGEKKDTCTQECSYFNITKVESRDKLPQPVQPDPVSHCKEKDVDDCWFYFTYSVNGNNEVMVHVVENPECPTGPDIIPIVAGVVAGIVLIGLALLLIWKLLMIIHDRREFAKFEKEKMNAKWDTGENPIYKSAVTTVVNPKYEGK
T1 sequence (P13612 whole entry): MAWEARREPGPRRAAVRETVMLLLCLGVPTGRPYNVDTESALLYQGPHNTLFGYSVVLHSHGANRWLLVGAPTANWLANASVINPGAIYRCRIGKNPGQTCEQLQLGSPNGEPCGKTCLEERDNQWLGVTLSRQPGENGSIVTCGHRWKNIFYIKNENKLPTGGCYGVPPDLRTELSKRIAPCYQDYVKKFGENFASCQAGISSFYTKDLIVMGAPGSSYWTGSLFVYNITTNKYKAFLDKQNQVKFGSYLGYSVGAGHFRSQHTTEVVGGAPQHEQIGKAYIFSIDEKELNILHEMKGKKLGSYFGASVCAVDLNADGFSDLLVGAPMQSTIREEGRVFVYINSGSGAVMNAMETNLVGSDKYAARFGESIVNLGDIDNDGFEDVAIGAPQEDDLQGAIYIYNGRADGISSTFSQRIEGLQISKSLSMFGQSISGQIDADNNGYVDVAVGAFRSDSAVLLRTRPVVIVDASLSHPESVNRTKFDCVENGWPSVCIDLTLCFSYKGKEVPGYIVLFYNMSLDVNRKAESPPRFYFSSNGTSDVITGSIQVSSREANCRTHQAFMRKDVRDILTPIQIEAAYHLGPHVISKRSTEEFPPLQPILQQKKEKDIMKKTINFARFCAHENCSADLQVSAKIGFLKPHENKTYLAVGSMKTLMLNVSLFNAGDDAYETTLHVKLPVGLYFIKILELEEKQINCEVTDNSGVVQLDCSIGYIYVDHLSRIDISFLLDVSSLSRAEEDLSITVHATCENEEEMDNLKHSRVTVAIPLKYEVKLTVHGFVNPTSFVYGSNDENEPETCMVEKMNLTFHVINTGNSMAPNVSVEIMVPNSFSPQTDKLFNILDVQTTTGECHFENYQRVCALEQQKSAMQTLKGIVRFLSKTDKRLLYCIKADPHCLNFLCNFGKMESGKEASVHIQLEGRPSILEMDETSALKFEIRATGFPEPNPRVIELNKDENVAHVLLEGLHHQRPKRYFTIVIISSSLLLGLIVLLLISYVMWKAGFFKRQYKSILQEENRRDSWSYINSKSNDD
In short: (§1)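 CHO-K1 4B4 cells transfected with human α4 and β1, plated at 3 × 10⁵ cells/mL and cultured 2 days, washed with HEPES pH 7.5 buffer containing Ca, Mg, Mn. Compound plus Eu-labeled human VCAM-1/Fc (final 1 nM), with or without human serum albumin, 60 min at room temperature; washed, Eu time-resolved fluorescence read; duplicates.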

Integrin alpha-4/beta-1 [2] = target: T1, Integrin alpha-4/beta-1; assay: Inhibition of europium labeled human VCAM1/Fc chimera binding to human VLA-4 alpha-4-beta-1 expressed in Chinese hamster 4B4 cells by fluorimetric assay; type: cell-based
[3] = Drug level in BALB/c mouse serum at 10 mg/kg, po after 15 mins; type: ADME, organism-based; design: dose 10 mg/kg, route oral; conditions: read-out: Drug uptake
In short: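 Serum (final 0.01-10%) assayed in the VLA-4/VCAM-1 binding assay, and concentration estimated from a calibration curve of compound spiked into untreated mouse serum.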

Mus musculus [4] = assay: Antiinflammatory activity in Ascaris suum antigen-induced BALB/c AnNCrj mouse asthma model assessed as inhibition of eosinophil infiltration in BAL fluid at 5 mg.kg, po bid administered 15 mins before and 8, 24 and 32 hrs after antigen challenge measured 48 hrs after antigen challenge; type: functional
In short: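 Female BALB/c AnNCrj mice given cyclophosphamide 150 mg/kg po (day 0), sensitized ip with Ascaris suum extract plus alum on days 2 and 14, challenged intratracheally day 22. Compound in 0.5% MC/0.03% Tween 80 po 15 min before and 8, 24, 32 h after challenge; BAL at 48 h, eosinophils from total count times Wright-stained differential.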

Integrin alpha-4/beta-1 [5] = target: T1, Integrin alpha-4/beta-1; assay: Inhibition of europium labeled human VCAM1/Fc chimera binding to human VLA-4 alpha-4-beta-1 expressed in Chinese hamster 4B4 cells in presence of 3% HSA by fluorimetric assay; type: cell-based; in short: as §1
[6] = Half life in Sprague-Dawley rat at 1 mg/kg, iv; type: ADME, organism-based; design: dose 1 mg/kg, route intravenous; conditions: in vivo
In short: (§2)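 Male Sprague-Dawley rats (7 weeks), fasted 18 h, four per group. 1 mg/kg oral in 0.5% MC or iv in saline, each with 3 equiv NaOH. Plasma drawn at 0.08 (iv) or 0.25 (po), 0.5, 1, 2 and 6 h; LC/MS/MS quantitation, noncompartmental parameters.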

[7] = Volume of distribution at steady state in Sprague-Dawley rat at 1 mg/kg, iv; type: ADME, organism-based; design: dose 1 mg/kg, route intravenous; conditions: in vivo, read-out: Vdss; in short: as §2
[8] = Clearance in Sprague-Dawley rat at 1 mg/kg, iv; type: ADME, organism-based; design: dose 1 mg/kg, route intravenous; conditions: in vivo; in short: as §2
Integrin alpha-4/beta-1 [9] = target: T1, Integrin alpha-4/beta-1; assay: Inhibition of europium labeled human VCAM1/Fc chimera binding to human VLA-4 alpha-4-beta-1 expressed in Chinese hamster 4B4 cells at 1.7 uM in presence of 3% HSA by fluorimetric assay; type: cell-based; in short: as §1
Integrin alpha-4/beta-1 [10] = target: T1, Integrin alpha-4/beta-1; assay: Inhibition of europium labeled human VCAM1/Fc chimera binding to human VLA-4 alpha-4-beta-1 expressed in Chinese hamster 4B4 cells at 1.7 uM by fluorimetric assay; type: cell-based; in short: as §1
Integrin alpha-4/beta-1 [11] = target: T1, Integrin alpha-4/beta-1; assay: Inhibition of europium labeled human VCAM1/Fc chimera binding to human VLA-4 alpha-4-beta-1 expressed in Chinese hamster 4B4 cells at 2 uM by fluorimetric assay; type: cell-based; in short: as §1
Integrin alpha-4/beta-1 [12] = target: T1, Integrin alpha-4/beta-1; assay: Inhibition of europium labeled human VCAM1/Fc chimera binding to human VLA-4 alpha-4-beta-1 expressed in Chinese hamster 4B4 cells at 2 uM in presence of 3% HSA by fluorimetric assay; type: cell-based; in short: as §1
in vivo = conditions: rat, plasma
[13] = Oral bioavailability in rat; conditions: in vivo
Mus musculus [14] = assay: Toxicity in BALB/c AnNCrj mouse assessed as induction of cholestatic liver injury at 50 mg/kg, iv for 2 days; type: organism-based; design: dose 50 mg/kg, route intravenous; conditions: in vivo, 48 h
In short: (§3)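 Mice dosed iv at 50 mg/kg or orally at 25 or 200 (mg/kg)/day for 2 days, then assessed for liver injury.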

Mus musculus [15] = assay: Toxicity in BALB/c AnNCrj mouse assessed as induction of cholestatic liver injury at 25 mg/kg, po for 2 days; type: organism-based; design: dose 25 mg/kg, route oral; conditions: in vivo, 48 h; in short: as §3

SMILES | IC50 (Integrin alpha-4/beta-1 [2]) | concentration at 0.25 h [3] | IC50 (Integrin alpha-4/beta-1 [5]) | other results
CO[C@H]1C[C@@H](CO[C@H]2CC[C@H](C(=O)O)CC2)N(C(=O)Cc2cc(Cl)c(NC(=O)c3cn(C)c4ccccc34)cc2F)C1 | 0.0029 µM | 9.4 µg/mL | 0.036 µM | inhibition (INH) (Mus musculus [4]): 30%
CC(C)n1cc(C(=O)Nc2ccc(CC(=O)N3C[C@@H](F)C[C@H]3CO[C@H]3CC[C@H](C(=O)O)CC3)cc2Cl)c2ccccc21 |  |  |  | inhibition (Integrin alpha-4/beta-1 [10]): 41%; inhibition (Integrin alpha-4/beta-1 [9]): 8%
Cc1ccccc1Cc1nc2ccc(CC(=O)N3C[C@@H](F)C[C@H]3CO[C@H]3CC[C@H](C(=O)O)CC3)cc2o1 |  |  |  | inhibition (Integrin alpha-4/beta-1 [11]): 33%; inhibition (Integrin alpha-4/beta-1 [12]): 7%
CCn1cc(C(=O)Nc2ccc(CC(=O)N3C[C@@H](F)C[C@H]3CO[C@H]3CC[C@H](C(=O)O)CC3)cc2Cl)c2ccccc21 | 0.204 µM |  |  | inhibition (Integrin alpha-4/beta-1 [9]): 21%
Cc1ccccc1NC(=O)Nc1ccc(CC(=O)N2C[C@@H](F)C[C@H]2COc2ccc(C(=O)O)cc2)cc1Cl |  |  |  | clearance (in vivo): 1.89 L/h/kg; bioavailability [13]: 11%
O=C(Cc1ccc(Nc2nc3cc(F)ccc3o2)c(Cl)c1)N1C[C@@H](F)C[C@H]1CO[C@H]1CC[C@H](C(=O)O)CC1 | 0.0073 µM | 0.358 µg/mL | 0.223 µM | 
Cc1ccccc1Nc1nc2ccc(CC(=O)N3C[C@@H](F)C[C@H]3CO[C@H]3CC[C@H](C(=O)O)CC3)c(F)c2o1 | 0.003 µM | 0.363 µg/mL | 0.07 µM | 
O=C(Nc1cc(F)c(CC(=O)N2C[C@@H](F)C[C@H]2CO[C@H]2CC[C@H](C(=O)O)CC2)cc1Cl)c1nsc2ccccc12 | 0.0075 µM | 0.307 µg/mL | 0.176 µM | 
Cn1cc(C(=O)Nc2ccc(CC(=O)N3C[C@@H](F)C[C@H]3CO[C@H]3CC[C@H](C(=O)O)CC3)cc2Cl)c2ccccc21 | 0.0026 µM | 5.16 µg/mL | 0.092 µM | half-life [6]: 42 min; Vd [7]: 0.139 L/kg; inhibition (INH) (Mus musculus [4]): 13%; clearance [8]: 0.3 L/h/kg
O=C(Cc1ccc(Nc2nc3cccc(F)c3o2)c(Cl)c1)N1C[C@@H](F)C[C@H]1CO[C@H]1CC[C@H](C(=O)O)CC1 | 0.04 µM |  | 1.03 µM | 
Cn1cc(C(=O)Nc2cc(F)c(CC(=O)N3CCC[C@H]3CO[C@H]3CC[C@H](C(=O)O)CC3)cc2Cl)c2ccccc21 | 0.012 µM |  | 0.37 µM | 
Cn1cc(C(=O)Nc2cc(Cl)c(CC(=O)N3C[C@@H](F)C[C@H]3CO[C@H]3CC[C@H](C(=O)O)CC3)cc2Cl)c2ccccc21 | 0.0055 µM | 1.88 µg/mL | 0.241 µM | 
O=C(Nc1ccc(CC(=O)N2C[C@@H](F)C[C@H]2CO[C@H]2CC[C@H](C(=O)O)CC2)cc1Cl)c1nsc2ccccc12 | 0.0027 µM | 2.15 µg/mL | 0.196 µM | 

Further lines, with some results ahead:

IC50 (Integrin alpha-4/beta-1 [2]) | concentration at 0.25 h [3] | IC50 (Integrin alpha-4/beta-1 [5]) | SMILES | other results
0.047 µM |  |  | Cc1c(F)cccc1Nc1nc2ccc(CC(=O)N3C[C@@H](F)C[C@H]3CO[C@H]3CC[C@H](C(=O)O)CC3)c(F)c2o1 | inhibition (Integrin alpha-4/beta-1 [1]): 13%
0.02 µM |  | 0.63 µM | O=C(Cc1ccc(Nc2nc3ccc(F)cc3o2)c(Cl)c1)N1C[C@@H](F)C[C@H]1CO[C@H]1CC[C@H](C(=O)O)CC1 | 
0.00053 µM | 0.193 µg/mL | 0.0039 µM | O=C(Nc1ccc(CC(=O)N2C[C@@H](F)C[C@H]2CO[C@H]2CC[C@H](C(=O)O)CC2)cc1Cl)c1c[nH]c2ccccc12 | half-life [6]: 12 min; Vd [7]: 0.668 L/kg; clearance [8]: 3.67 L/h/kg
0.128 µM |  |  | O=C(Nc1cc(F)c(CC(=O)N2C[C@@H](F)C[C@H]2CO[C@H]2CC[C@H](C(=O)O)CC2)cc1Cl)c1noc2ccccc12 | inhibition (Integrin alpha-4/beta-1 [9]): 19%
0.012 µM |  | 1.68 µM | Cc1cc(F)ccc1Nc1nc2ccc(CC(=O)N3C[C@@H](F)C[C@H]3CO[C@H]3CC[C@H](C(=O)O)CC3)c(F)c2o1 | 
0.0085 µM | 0.848 µg/mL | 0.108 µM | O=C(Nc1cc(F)c(CC(=O)N2C[C@@H](F)C[C@H]2CO[C@H]2CC[C@H](C(=O)O)CC2)cc1Cl)c1n[nH]c2ccccc12 | 
0.0059 µM | 0.508 µg/mL | 0.138 µM | O=C(Cc1ccc(Nc2nc3ccccc3o2)c(Cl)c1)N1C[C@@H](F)C[C@H]1CO[C@H]1CC[C@H](C(=O)O)CC1 | 
0.0078 µM | 0.093 µg/mL | 0.07 µM | Cn1cc(C(=O)Nc2cc(Cl)c(CC(=O)N3C[C@@H](O)C[C@H]3CO[C@H]3CC[C@H](C(=O)O)CC3)cc2Cl)c2ccccc21 | 
0.0019 µM | 1.1 µg/mL | 0.083 µM | O=C(Nc1ccc(CC(=O)N2C[C@@H](F)C[C@H]2CO[C@H]2CC[C@H](C(=O)O)CC2)cc1Cl)N1CCc2ccccc21 | 
0.0064 µM | 0.452 µg/mL | 0.045 µM | Cn1cc(C(=O)Nc2cc(F)c(CC(=O)N3C[C@@H](O)C[C@H]3CO[C@H]3CC[C@H](C(=O)O)CC3)cc2Cl)c2ccccc21 | 
0.0044 µM | 0.448 µg/mL | 0.131 µM | Cc1ccc(F)cc1Nc1nc2ccc(CC(=O)N3C[C@@H](F)C[C@H]3CO[C@H]3CC[C@H](C(=O)O)CC3)cc2o1 | 
0.0027 µM | 2.96 µg/mL | 0.171 µM | O=C(Nc1cc(F)c(CC(=O)N2C[C@@H](F)C[C@H]2CO[C@H]2CC[C@H](C(=O)O)CC2)cc1Cl)N1CCc2ccccc21 | 
0.005 µM | 11.4 µg/mL | 0.284 µM | Cn1cc(C(=O)Nc2cc(F)c(CC(=O)N3C[C@@H](F)C[C@H]3CO[C@H]3CC[C@H](C(=O)O)CC3)cc2Cl)c2ccccc21 | Activity (Mus musculus [14]): Toxic; Activity (Mus musculus [15]): Toxic; half-life [6]: 54 min; Vd [7]: 0.153 L/kg; inhibition (INH) (Mus musculus [4]): 57%; clearance [8]: 0.156 L/h/kg
0.012 µM |  | 0.29 µM | Cc1cccc2oc(Nc3ccc(CC(=O)N4C[C@@H](F)C[C@H]4CO[C@H]4CC[C@H](C(=O)O)CC4)cc3Cl)nc12 | 
0.0028 µM | 0.912 µg/mL | 0.439 µM | Cc1ccc(F)cc1Nc1nc2ccc(CC(=O)N3C[C@@H](F)C[C@H]3CO[C@H]3CC[C@H](C(=O)O)CC3)c(F)c2o1 | 
0.032 µM |  | 1.67 µM | O=C(Nc1cc(F)c(CC(=O)N2C[C@@H](F)C[C@H]2CO[C@H]2CC[C@H](C(=O)O)CC2)cc1Cl)c1nccc2ccccc12 | 
0.014 µM |  | 0.418 µM | O=C(Nc1ccc(CC(=O)N2C[C@@H](F)C[C@H]2CO[C@H]2CC[C@H](C(=O)O)CC2)cc1Cl)c1nccc2ccccc12 | 
